Data: ChEMBL document CHEMBL1154861, “Antioxidant and antiviral activities of silybin fatty acid conjugates” (Eur J Med Chem, 2010)
pEC50, pIC50: −log10 of the molar value.

Columns and labels:
Liver microsomes = assay: Antioxidant activity in Wistar rat liver microsomes assessed as inhibition of lipid peroxidation after 1 hr by thiobarbiturate color reaction; format: functional, Microsome
Summary of the method: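 Wistar rat liver microsomes in 50 mM Tris-HCl, 100 mM KCl, 0.1 mM EDTA, pH 7.4 (0.625 mg protein/mL). Compound (0–100 μM in DMSO, as added) incubated with tert-butylhydroperoxide (10 mM stock) at 37 °C for 1 h. TBA/TCA added, heated 90 °C 15 min, centrifuged, read at 535 nm. IC50 is 50% inhibition of colour; triplicates in three experiments.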

[1] = tested on: Radical scavenging activity; assay: Antioxidant activity assessed as DPPH radical scavenging activity for 10 mins; format: functional
Summary of the method: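 Test compound in DMSO/MeOH 1:9 (0–20.0 mM, solution added) mixed 1:1 by volume with 0.1 mM DPPH in the same solvent; absorbance change followed at 540 nm over 10 min. IC50 is the concentration giving 50% absorbance reduction; three measurements in three independent experiments, mean with standard deviation.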

Influenza A virus = assay: Antiviral activity against Influenza A virus (A/PR8/34(H1N1)) infected in MDCK cells assessed as inhibition of plaque formation; format: functional, organism-based; conditions: A/Puerto Rico/8/1934(H1N1)
Summary of the method: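 Compound premixed with virus in Opti-MEM I with 0.2% DMSO for 30 min at room temperature. The mixture was applied to confluent MDCK monolayers (MOI 2.5×10^-4) for 1 h at room temperature, then washed. Cells were overlaid with agar medium containing trypsin and 0.2% BSA for about 2 days at 37 °C, then fixed with glutaraldehyde and stained with methylene blue. EC50 is the concentration cutting plaque number 50% versus untreated.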

[2] = Cytotoxicity against MDCK cells after 2 hrs by MTT assay; format: cell-based, Canis lupus familiaris; conditions: dog
Summary of the method: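 MDCK cells seeded at 1.5×10^4 per well in DMEM/10% FCS for 4–5 h, washed, exposed to compound in Opti-MEM I with 0.2% DMSO for 2 h. Then washed and kept in DMEM with 0.2% BSA for 24 h at 37 °C, 5% CO2. Viability by MTT reduction; CC50 relative to untreated wells.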

[3] = Selectivity index, ratio of CC50 for MDCK cells to EC50 for Influenza A virus (A/PR8/34(H1N1)); format: toxicity, cell-based; conditions: dog, read-out: Ratio CC50/EC50

What does the source list for CCCCCCCC(=O)Oc1cc(O)c2c(c1)O[C@H](c1ccc3c(c1)OC(c1ccc(O)c(OC)c1)C(CO)O3)[C@@H](O)C2=O (stereo partly drawn)?
pIC50 (Liver microsomes): 3.93; pIC50 [1]: 2.40; pEC50 (Influenza A virus): 5.22; CC50 at 2 h [2]: 240 µM; selectivity ratio [3]: 40

With CCCCCCCCCCCC(=O)Oc1cc(O)c2c(c1)O[C@H](c1ccc3c(c1)OC(c1ccc(O)c(OC)c1)C(CO)O3)[C@@H](O)C2=O (stereo partly drawn) as the compound, how does the pIC50 (Liver microsomes) read?
The pIC50 was 4.35.

And the pIC50 [1]?
Its pIC50 is 2.52.

And the pEC50 (Influenza A virus)?
Its pEC50 is 5.22.

What about the CC50 at 2 h [2] of the same compound?
Its CC50 at 2 h is > 560 µM.

What about the selectivity ratio [3] of the same compound?
The selectivity ratio was > 93.3.

With CCCCCCCCCCCCCCCC(=O)Oc1cc(O)c2c(c1)O[C@H](c1ccc3c(c1)OC(c1ccc(O)c(OC)c1)C(CO)O3)[C@@H](O)C2=O (stereo partly drawn) as the compound, how does the pIC50 (Liver microsomes) read?
Its pIC50 is 4.54.

What about the pIC50 [1] of the same compound?
The pIC50 was 2.44.

With CCCCCCCC(=O)OCC1Oc2ccc([C@H]3Oc4cc(O)cc(O)c4C(=O)[C@@H]3O)cc2OC1c1ccc(O)c(OC)c1 (stereo partly drawn) as the compound, how does the pIC50 (Liver microsomes) read?
The pIC50 was 4.21.

And the pIC50 [1]?
The pIC50 was 2.49.

What about the CC50 at 2 h [2] of the same compound?
Its CC50 at 2 h is 30 µM.

With CCCCCCCCCCCC(=O)OCC1Oc2ccc([C@H]3Oc4cc(O)cc(O)c4C(=O)[C@@H]3O)cc2OC1c1ccc(O)c(OC)c1 (stereo partly drawn) as the compound, how does the pIC50 (Liver microsomes) read?
Its pIC50 is 4.30.

And the pIC50 [1]?
Its pIC50 is 2.55.

What about the pEC50 (Influenza A virus) of the same compound?
Its pEC50 is 5.52.

And the CC50 at 2 h [2]?
The CC50 at 2 h was 120 µM.

What about the selectivity ratio [3] of the same compound?
The selectivity ratio was 40.

Which results are given for CCCCCCCCCCCCCCCC(=O)OCC1Oc2ccc([C@H]3Oc4cc(O)cc(O)c4C(=O)[C@@H]3O)cc2OC1c1ccc(O)c(OC)c1 (stereo partly drawn)?
pIC50 (Liver microsomes): 4.28; pIC50 [1]: 2.49; pEC50 (Influenza A virus): 5.52; CC50 at 2 h [2]: > 480 µM; selectivity ratio [3]: > 160

With CCCC(=O)Oc1cc(O)c2c(c1)O[C@H](c1ccc3c(c1)OC(c1ccc(O)c(OC)c1)C(CO)O3)[C@@H](O)C2=O (stereo partly drawn) as the compound, how does the pIC50 (Liver microsomes) read?
Its pIC50 is 4.00.

And the pIC50 [1]?
The pIC50 was 2.64.

What about the pEC50 (Influenza A virus) of the same compound?
The pEC50 was 4.85.

And the CC50 at 2 h [2]?
Its CC50 at 2 h is 300 µM.

What about the selectivity ratio [3] of the same compound?
The selectivity ratio was 21.4.

With CCCC(=O)OCC1Oc2ccc([C@H]3Oc4cc(O)cc(O)c4C(=O)[C@@H]3O)cc2OC1c1ccc(O)c(OC)c1 (stereo partly drawn) as the compound, how does the pIC50 (Liver microsomes) read?
The pIC50 was 4.04.

And the pIC50 [1]?
Its pIC50 is 2.47.

What about the pEC50 (Influenza A virus) of the same compound?
Its pEC50 is 4.62.

What about the CC50 at 2 h [2] of the same compound?
The CC50 at 2 h was 300 µM.

And the selectivity ratio [3]?
Its selectivity ratio is 12.5.

Which results are given for COc1cc(C2Oc3cc([C@H]4Oc5cc(O)cc(O)c5C(=O)[C@@H]4O)ccc3OC2CO)ccc1O (stereo partly drawn) [SILIBININ]?
pIC50 (Liver microsomes): 4.24; pIC50 [1]: 2.68; CC50 at 2 h [2]: > 800 µM
